Measurements: paper PMC3190670 (ChemMedChem, 2011)

Test system: Bovine brain tubulin
Assay: turbidimetric tubulin assembly
Assay type: biochemical, Bos taurus
Details: read-out: IC50 ± SD [μM]^[a]; 10 μM tubulin, glutamate buffer, GTP, 30°C, 20 min
In short: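 Purified bovine brain tubulin was preincubated with varying test-compound concentrations in glutamate buffer at 30°C, then cooled to 0°C. GTP was added, and mixtures went into 0°C cuvettes and were warmed to 30°C. Assembly was followed turbidimetrically in a recording spectrophotometer. IC50 was the concentration that cut the extent of assembly by 50% after 20 min.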

SMILES | IC50
COc1cc(C(=O)c2oc3c(OC)cc(N)cc3c2C)cc(OC)c1OC [3j, (5-Amino-3-methyl-7-methoxybenzo[b]furan-2-yl)(3,4,5-trimethoxyphenyl)methanone] | 1.6 ± 0.1 µM
COc1cc2oc(C(=O)c3cc(OC)c(OC)c(OC)c3)c(C)c2cc1N [3h, (5-Amino-3-methyl-6-methoxybenzo[b]furan-2-yl)(3,4,5-trimethoxyphenyl)methanone] | 0.56 ± 0.08 µM
COc1cc2oc(C(=O)c3cc(OC)c(OC)c(OC)c3)cc2cc1N [3g, (5-Amino-6-methoxybenzo[b]furan-2-yl)(3,4,5-trimethoxyphenyl)methanone] | 1.4 ± 0.01 µM
COc1cc(C(=O)c2cc3cc(N)cc(OC)c3o2)cc(OC)c1OC [3i, (5-Amino-7-methoxybenzo[b]furan-2-yl)(3,4,5-trimethoxyphenyl)methanone] | 3.1 ± 0.2 µM
C=C(Br)C(=O)Nc1cccc2oc(C(=O)c3cc(OC)c(OC)c(OC)c3)cc12 [4a, 2-Bromo-N-[2-(3,4,5-trimethoxybenzoyl)-1-benzo[b]furan-4-yl]acrylamide] | > 40 µM
